By IC50 is commonly meant the midpoint of a concentration-inhibition curve. Usually CC50 stands for the concentration giving 50% cytotoxicity.

This passage reports IC50 and CC50 results from ChEMBL document CHEMBL1134488, “Potent reversible inhibitors of the protein tyrosine phosphatase CD45” (J Med Chem, 2001).

Assay [1] has as its target T1, Tyrosine-protein phosphatase non-receptor type 13 (Homo sapiens, UniProt Q12923). The assay is described as follows: Inhibitory concentration against FAP-1 pNPP.
Assay [2] has as its target T1, Tyrosine-protein phosphatase non-receptor type 13. Put plainly: Inhibitory concentration against FAP-1 using lck-10 mer as substrate.
Assay [3] has as its target T2, Receptor-type tyrosine-protein phosphatase C (Homo sapiens, UniProt P08575).
T2 sequence (P08575 whole entry): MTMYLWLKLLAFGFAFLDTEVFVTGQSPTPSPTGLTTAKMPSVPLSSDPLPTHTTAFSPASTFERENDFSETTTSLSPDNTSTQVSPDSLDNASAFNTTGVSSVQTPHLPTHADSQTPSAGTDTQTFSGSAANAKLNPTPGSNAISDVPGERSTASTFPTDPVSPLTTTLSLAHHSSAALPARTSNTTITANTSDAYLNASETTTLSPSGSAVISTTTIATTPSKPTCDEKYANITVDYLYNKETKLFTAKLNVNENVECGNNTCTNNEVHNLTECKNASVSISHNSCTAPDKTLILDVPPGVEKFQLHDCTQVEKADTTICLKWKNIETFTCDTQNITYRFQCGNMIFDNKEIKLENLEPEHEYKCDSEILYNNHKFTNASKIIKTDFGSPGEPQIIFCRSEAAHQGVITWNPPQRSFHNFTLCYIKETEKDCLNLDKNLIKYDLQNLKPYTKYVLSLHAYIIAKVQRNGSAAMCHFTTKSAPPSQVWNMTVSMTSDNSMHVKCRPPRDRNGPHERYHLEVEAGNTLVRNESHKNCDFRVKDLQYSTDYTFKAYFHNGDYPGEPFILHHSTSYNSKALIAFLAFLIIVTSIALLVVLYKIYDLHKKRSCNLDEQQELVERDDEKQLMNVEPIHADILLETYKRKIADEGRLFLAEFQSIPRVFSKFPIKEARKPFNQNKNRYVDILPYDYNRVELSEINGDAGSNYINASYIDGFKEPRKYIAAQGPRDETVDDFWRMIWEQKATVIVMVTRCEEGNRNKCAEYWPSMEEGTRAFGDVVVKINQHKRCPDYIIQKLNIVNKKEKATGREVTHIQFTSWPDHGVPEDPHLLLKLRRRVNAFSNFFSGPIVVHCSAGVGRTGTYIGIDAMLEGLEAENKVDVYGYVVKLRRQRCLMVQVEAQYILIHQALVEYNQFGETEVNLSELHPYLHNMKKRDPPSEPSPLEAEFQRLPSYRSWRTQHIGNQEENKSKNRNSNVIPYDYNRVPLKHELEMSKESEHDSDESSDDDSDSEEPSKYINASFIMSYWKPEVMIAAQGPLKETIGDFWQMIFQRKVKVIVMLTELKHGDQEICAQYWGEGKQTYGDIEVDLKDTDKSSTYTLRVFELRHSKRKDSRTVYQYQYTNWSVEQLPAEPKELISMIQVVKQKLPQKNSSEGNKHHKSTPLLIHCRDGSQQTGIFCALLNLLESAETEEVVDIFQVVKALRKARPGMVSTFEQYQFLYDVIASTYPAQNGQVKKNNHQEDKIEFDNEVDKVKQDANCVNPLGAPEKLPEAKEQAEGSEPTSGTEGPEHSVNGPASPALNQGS
The assay is described as follows: Inhibitory concentration against CD45 protein-tyrosine phosphatase using lck-10mer as substrate.

Assay [4] relates to T-cell. The assay is described as follows: In vitro inhibition of human T-cell proliferation. It counts as functional, cell-based.
In assay [5] the target is Procathepsin L (Homo sapiens, UniProt P07711). The assay is described as follows: Inhibitory concentration against Cathepsin L. In outline:
(§1)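 Cysteine protease assays. Peptide substrates were CBZ-L-lysine p-nitrophenyl ester, Z-Phe-Arg-NH-Mec and Z-Val-Val-Arg-NH-Mec. Values are means of experiments run in triplicate, given in µM.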

The subject of assay [6] is T-cell. The assay is described as follows: Cytotoxicity measured against human T-cells. It counts as functional.
The target in assay [7] is Cathepsin B (Homo sapiens, UniProt P07858). The assay is described as follows: Inhibitory concentration against Cathepsin B. An outline of the steps: as §1
The target in assay [8] is Cathepsin S (Homo sapiens, UniProt P25774). The assay is described as follows: Inhibitory concentration against Cathepsin S. In outline:
as §1

Assay [9] concerns the target T3, Tyrosine-protein phosphatase non-receptor type 1 (Homo sapiens, UniProt P18031).
T3 sequence (P18031 whole entry): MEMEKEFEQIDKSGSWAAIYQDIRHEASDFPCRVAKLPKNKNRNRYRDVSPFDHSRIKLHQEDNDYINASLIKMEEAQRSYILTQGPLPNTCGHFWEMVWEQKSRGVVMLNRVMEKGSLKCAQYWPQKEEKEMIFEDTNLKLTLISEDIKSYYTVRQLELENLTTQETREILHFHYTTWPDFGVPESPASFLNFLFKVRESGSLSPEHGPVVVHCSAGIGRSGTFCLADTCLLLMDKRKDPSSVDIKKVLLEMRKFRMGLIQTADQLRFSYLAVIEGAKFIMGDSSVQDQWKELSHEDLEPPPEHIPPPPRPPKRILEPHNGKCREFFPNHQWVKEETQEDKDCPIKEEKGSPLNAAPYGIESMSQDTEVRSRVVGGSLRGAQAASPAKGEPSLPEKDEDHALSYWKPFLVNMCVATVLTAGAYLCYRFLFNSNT
Put plainly: Inhibitory concentration against PTP1B lusing lck-10mer as substrate.

Assay [10] has as its target T1, Tyrosine-protein phosphatase non-receptor type 13. The assay is described as follows: Inhibitory concentration against FAP-1 using lck-10mer as substrate.
Assay [11] shares this target. Put plainly: Inhibitory concentration against FAP-1 using pNPP as substrate.
For assay [12], the target named is T2, Receptor-type tyrosine-protein phosphatase C. The assay is described as follows: Inhibitory concentration against CD45 protein-tyrosine phosphatase pNPP.
Assay [13] deals with T3, Tyrosine-protein phosphatase non-receptor type 1. Put plainly: Inhibitory concentration against PTP1B using lck as substrate.
For assay [14], the target named is T2, Receptor-type tyrosine-protein phosphatase C. The assay is described as follows: Inhibitory concentration against CD45 protein-tyrosine phosphatase using lck-10 mer as substrate.
The target is the same in assay [15]. Put plainly: In vitro inhibitory activity against the cytosolic portion of CD45 protein-tyrosine phosphatase using pNPP as the substrate.

T1 sequence (Q12923 whole entry): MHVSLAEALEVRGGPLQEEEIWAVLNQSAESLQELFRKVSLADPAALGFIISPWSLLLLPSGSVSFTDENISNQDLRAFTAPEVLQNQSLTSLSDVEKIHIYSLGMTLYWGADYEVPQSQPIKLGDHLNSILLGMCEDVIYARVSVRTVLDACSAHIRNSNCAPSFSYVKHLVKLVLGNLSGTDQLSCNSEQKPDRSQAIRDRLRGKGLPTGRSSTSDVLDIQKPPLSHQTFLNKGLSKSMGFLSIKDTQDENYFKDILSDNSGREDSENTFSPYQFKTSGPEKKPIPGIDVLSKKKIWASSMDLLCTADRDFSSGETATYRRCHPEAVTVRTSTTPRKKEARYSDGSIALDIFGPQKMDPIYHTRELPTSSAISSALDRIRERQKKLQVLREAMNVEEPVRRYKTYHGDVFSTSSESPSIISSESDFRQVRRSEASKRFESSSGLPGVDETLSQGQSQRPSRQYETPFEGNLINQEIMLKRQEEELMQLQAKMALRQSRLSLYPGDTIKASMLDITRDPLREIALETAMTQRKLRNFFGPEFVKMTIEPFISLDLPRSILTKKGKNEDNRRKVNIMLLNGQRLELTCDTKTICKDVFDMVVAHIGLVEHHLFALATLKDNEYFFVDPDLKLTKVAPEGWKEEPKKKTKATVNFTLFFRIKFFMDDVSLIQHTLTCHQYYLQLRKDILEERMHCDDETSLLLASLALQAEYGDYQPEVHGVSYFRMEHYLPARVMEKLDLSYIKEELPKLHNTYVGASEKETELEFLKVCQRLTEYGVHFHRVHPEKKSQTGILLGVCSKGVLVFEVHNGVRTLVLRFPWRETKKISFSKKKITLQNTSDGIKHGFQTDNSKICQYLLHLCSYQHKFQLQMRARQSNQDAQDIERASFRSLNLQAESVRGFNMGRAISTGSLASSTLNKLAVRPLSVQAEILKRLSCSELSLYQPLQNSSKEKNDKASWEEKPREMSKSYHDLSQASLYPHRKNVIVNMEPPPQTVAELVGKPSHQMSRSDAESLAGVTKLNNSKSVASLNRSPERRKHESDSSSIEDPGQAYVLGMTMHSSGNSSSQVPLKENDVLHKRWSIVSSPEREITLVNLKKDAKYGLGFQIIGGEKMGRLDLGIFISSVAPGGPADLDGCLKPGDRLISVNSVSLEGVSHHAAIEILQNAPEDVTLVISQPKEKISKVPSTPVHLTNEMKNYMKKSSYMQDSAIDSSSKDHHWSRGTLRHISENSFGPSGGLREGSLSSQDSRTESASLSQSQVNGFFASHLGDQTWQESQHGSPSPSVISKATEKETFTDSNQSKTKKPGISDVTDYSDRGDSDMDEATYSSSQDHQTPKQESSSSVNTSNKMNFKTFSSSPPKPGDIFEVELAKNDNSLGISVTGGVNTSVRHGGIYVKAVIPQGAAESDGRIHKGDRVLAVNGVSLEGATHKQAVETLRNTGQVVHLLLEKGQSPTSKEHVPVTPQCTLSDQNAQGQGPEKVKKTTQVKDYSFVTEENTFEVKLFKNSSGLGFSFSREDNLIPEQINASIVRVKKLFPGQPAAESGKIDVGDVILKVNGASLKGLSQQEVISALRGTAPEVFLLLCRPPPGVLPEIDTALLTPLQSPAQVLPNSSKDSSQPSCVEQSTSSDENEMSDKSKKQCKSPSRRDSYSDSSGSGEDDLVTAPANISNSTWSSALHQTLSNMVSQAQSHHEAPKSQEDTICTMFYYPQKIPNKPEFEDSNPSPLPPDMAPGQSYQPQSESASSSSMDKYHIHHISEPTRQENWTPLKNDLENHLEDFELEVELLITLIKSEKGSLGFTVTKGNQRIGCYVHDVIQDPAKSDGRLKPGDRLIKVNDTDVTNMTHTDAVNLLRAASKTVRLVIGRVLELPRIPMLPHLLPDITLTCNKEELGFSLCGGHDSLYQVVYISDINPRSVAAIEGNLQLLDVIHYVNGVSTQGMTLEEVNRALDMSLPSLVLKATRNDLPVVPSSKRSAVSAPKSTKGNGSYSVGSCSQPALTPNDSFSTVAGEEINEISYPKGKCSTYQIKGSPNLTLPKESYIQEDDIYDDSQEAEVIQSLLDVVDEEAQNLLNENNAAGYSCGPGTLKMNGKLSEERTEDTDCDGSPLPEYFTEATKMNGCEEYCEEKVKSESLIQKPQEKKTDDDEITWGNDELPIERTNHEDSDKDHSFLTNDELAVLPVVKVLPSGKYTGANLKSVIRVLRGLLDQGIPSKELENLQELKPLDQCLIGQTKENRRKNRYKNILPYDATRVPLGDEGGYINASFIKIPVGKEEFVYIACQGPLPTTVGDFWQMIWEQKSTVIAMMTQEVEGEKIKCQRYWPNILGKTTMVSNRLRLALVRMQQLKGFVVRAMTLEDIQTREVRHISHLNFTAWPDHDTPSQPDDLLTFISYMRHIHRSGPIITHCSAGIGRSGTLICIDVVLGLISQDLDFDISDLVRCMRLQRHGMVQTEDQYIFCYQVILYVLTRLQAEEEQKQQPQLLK
Cathepsin S, sequence (P25774 whole entry): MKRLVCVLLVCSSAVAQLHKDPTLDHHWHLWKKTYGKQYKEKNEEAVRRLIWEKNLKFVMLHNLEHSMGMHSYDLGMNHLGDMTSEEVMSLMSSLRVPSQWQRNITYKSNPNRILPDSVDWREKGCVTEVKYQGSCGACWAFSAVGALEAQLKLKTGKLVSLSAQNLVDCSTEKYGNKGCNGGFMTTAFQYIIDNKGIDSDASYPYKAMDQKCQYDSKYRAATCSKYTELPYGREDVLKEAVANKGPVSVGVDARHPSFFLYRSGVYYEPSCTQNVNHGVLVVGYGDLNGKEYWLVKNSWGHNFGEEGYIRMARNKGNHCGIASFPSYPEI
Procathepsin L, sequence (P07711 whole entry): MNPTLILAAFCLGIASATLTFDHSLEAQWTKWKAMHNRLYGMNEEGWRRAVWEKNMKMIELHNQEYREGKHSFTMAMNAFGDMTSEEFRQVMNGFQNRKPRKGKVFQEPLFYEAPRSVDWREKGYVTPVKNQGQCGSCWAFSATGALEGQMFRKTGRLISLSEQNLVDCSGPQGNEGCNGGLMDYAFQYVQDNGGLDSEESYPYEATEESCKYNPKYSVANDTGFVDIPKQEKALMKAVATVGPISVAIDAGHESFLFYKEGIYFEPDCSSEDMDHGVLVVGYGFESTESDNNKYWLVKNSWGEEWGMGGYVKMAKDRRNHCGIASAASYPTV

As to `O=C(O)CNC(=O)c1ccc2c(c1)C(=O)C(=O)c1ccccc1-2`, the IC50 in [1] is 15 µM; in assay [2] it was greater than 30 µM; in assay [3], 1.9 µM; in assay [4], 4.4 µM; in assay [5] it was 0.9 µM; in assay [7] it was greater than 10 µM. Besides, the IC50 in assay [8] is greater than 10 µM. In [6], this molecule yielded a CC50 greater than 30 µM.
As for `Nc1ccc2c(c1)C(=O)C(=O)c1ccccc1-2`, the IC50 was greater than 30 µM in assay [9]; greater than 30 µM in assay [10]; 4.7 µM in assay [11]; 0.6 µM in assay [5]; greater than 10 µM in assay [7]; 6 µM in assay [8]. Further, it took 5 µM to reach half-maximal cytotoxicity in [6] (CC50).
For `COC(=O)CCCCCCC(=O)Nc1ccc2c(c1)C(=O)C(=O)c1ccccc1-2`, the IC50 was 9.9 µM in assay [1]; greater than 30 µM in [2]; greater than 10 µM in assay [5]; greater than 10 µM in assay [7]; greater than 10 µM in [8]. Also, in assay [6], the CC50 worked out at 14 µM.
`O=C1C(=O)c2cccnc2-c2ccccc21`: the IC50 in assay [1] was 14 µM; in [2] it was greater than 30 µM; in assay [12], 1.4 µM; in assay [4] it was 0.2 µM; in [5], 0.6 µM; in assay [7] it was greater than 10 µM. For the same molecule, the IC50 in assay [13] was greater than 30 µM; in [14] it was 3.1 µM; in [8], 0.4 µM. The molecule also showed a CC50 in assay [6] of 2.4 µM.
Turning to `O=C(Nc1ccc2c(c1)C(=O)C(=O)c1ccccc1-2)c1ccccc1F`, the 50% inhibitory concentration (IC50) in assay [1] was 0.6 µM; in assay [2], 20 µM; in assay [12] it was 0.6 µM; in [4], 3.1 µM; in [5], 0.4 µM; in assay [7], greater than 10 µM. Moreover, the IC50 in assay [13] amounted to 18 µM; in assay [14], 11 µM; in [8] it was 9 µM. Further, in assay [6], it took 20 µM to reach half-maximal cytotoxicity (CC50).
Take `CC(C)(C)C(=O)Nc1ccc2c(c1)C(=O)C(=O)c1ccccc1-2`: the IC50 is 7 µM in [1]; greater than 30 µM in assay [2]; 0.5 µM in assay [5]; greater than 10 µM in assay [7]; greater than 30 µM in [13]; 3.8 µM in assay [14]. The IC50 in [8] is 0.4 µM. In addition, the CC50 in assay [6] was 3.5 µM.
In the case of `O=C(Nc1ccc2c(c1)-c1ccccc1C(=O)C2=O)c1ccccc1F`, the IC50 in assay [4] is 2.9 µM; in [15], 1.2 µM; in assay [13] it was greater than 30 µM; in assay [14] it was 5.8 µM. Also, the CC50 in assay [6] came to 15 µM.
With `COC(=O)CCC(=O)Nc1cccc2c1C(=O)C(=O)c1ccccc1-2`, the IC50 in [1] was 4.4 µM; in assay [2], greater than 30 µM; in assay [4], 0.5 µM; in assay [7] it was greater than 10 µM. Moreover, the CC50 in [6] was found to be 9 µM.
As to `COC(=O)CCC(=O)Nc1ccc2c(c1)C(=O)C(=O)c1cc(NC(=O)CCC(=O)OC)ccc1-2`, the IC50 is 12 µM in [1]; greater than 30 µM in assay [2]; 5.4 µM in assay [5]; greater than 10 µM in assay [7]; 2.9 µM in assay [14]; greater than 10 µM in [8]. Also, the midpoint of cytotoxicity in assay [6], the CC50, lay at 7 µM.
